How the values were obtained:
[1] = tested on: recombinant GRP94; assay type: binding; settings: at 50 μM
[2] = tested on: recombinant HSP90α; assay type: binding; settings: at 50 μM
[3] = tested on: DNMT; experiment: DNMT inhibition; assay type: biochemical; settings: Supporting Information Graph SI-1
[4] = tested on: KHMTs; experiment: KHMT inhibition; assay type: biochemical; settings: Supporting Information Graph SI-1
[5] = tested on: PRMTs; experiment: PRMT inhibition; assay type: biochemical; settings: Supporting Information Graph SI-1
[6] = tested on: MCF-7 cells; experiment: In situ probe labeling with in-gel TAMRA fluorescence, MCF-7; assay type: cell-based, human; settings: 100 μM competitor, 10 μM probe 4, UV irradiation
Summary of the method: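 MCF-7 cells (RPMI 1640, 10% FCS) at 80–90% confluence were washed and put in serum-free medium. They got 10 μM probe for 1 h at 37 °C, with 100 μM competitor, then 1 h of 365 nm UV. Lysis in RIPA plus protease inhibitors. SDS-PAGE, fluorescence scan, SYPRO Ruby loading control.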

[7] = tested on: K-562, KG-1, MOLM-13, and WM-266–4 cells; experiment: In situ probe labeling with in-gel TAMRA fluorescence, other cancer cell lines; assay type: cell-based, human; settings: K-562, KG-1, MOLM-13, WM-266–4 cells, 1 h treatment with 10 μM probe, triplicate
Summary of the method: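 Cell media: K-562 in RPMI 1640 with 10% FCS, KG-1 and MOLM-13 with 20% FCS, WM-266–4 in EMEM with 10% FCS. Cells were treated in serum-free medium, in triplicate, with 10 μM probe, control probe or 1% DMSO for 1 h at 37 °C. UV at 365 nm for 1 h, then RIPA lysis. Click with TAMRA-biotin-azide/CuSO4/TCEP/TBTA, SDS-PAGE, in-gel fluorescence, SYPRO Ruby loading control.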

Compound | binding to GRP94 [1] | binding to HSP90α [2] | activity against DNMT [3] | activity against KHMTs [4] | activity against PRMTs [5] | labeling of probe 4 after competition [6] | labeling of band at 100 kDa / fluorescent labeling [7]
COCn1cc(C(=O)NCC[C@H]2O[C@@H](n3cnc4c(N)ncnc43)[C@H](O)[C@@H]2O)c(N)nc1=O [Compound 1, 1-(Methoxymethyl)-N-((5′-deoxyadenosin-5′-yl)methyl)cytosine-5-carboxamide] | minor binding | no significant binding | inactive | inactive | inactive | completely abolished | –
Nc1nc(=O)n(COCc2ccccc2)cc1C(=O)NCC[C@H]1O[C@@H](n2cnc3c(N)ncnc32)[C@H](O)[C@@H]1O [Compound 2] | minor binding | no significant binding | inactive | inactive | inactive | completely abolished | –
C#CCCCC(=O)Nc1ccc(C(=O)c2ccc(NC(=O)CCCCNC(=O)OC(C)(C)C)cc2)cc1 [Compound 5, N-(4-(4-(5-(Boc-amino)pentanamido)benzoyl)phenyl)hex-5-ynamide] | – | – | – | – | – | – | absence of fluorescent labeling

— PMC7336334 (ACS chemical biology, 2020)
